The record followed here is ChEMBL document CHEMBL3091329, “Discovery of tetrahydroisoquinoline-based CXCR4 antagonists” (ACS Med Chem Lett, 2013).

Active and inactive are the calls of the source. No cut-off for these calls is given here.

In series [1] the test system is Mus musculus. Description: Induction of WBC mobilization in Harlan C57BL/6 mouse at 5 to 20 mg/kg, sc after 6 to 8 hrs by LC/MS/MS analysis relative to control. The format is functional, organism-based. The essentials:
(§1)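 Harlan mice were given a single subcutaneous dose at 5, 10 or 20 mg/kg. Blood was sampled at multiple time points over about 8 h, and each sample was used for both total circulating WBC count and plasma drug level. Counts and concentrations were plotted against time for each dose.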

Series [2] has as its system Plasma. Description: Plasma concentration in Harlan C57BL/6 mouse at 5 to 20 mg/kg, sc after 6 to 8 hrs by LC/MS/MS analysis. Further details: route subcutaneous. The format is ADME, organism-based. The settings on record: in vivo. The essentials: as §1
Series [3] in a line: Plasma concentration in Harlan C57BL/6 mouse at 20 mg/kg, sc after 1 hr by LC/MS/MS analysis. The format is ADME, organism-based. Further details: dose 20 mg/kg, route subcutaneous. The essentials:
as §1

Series [4] has as its system Mus musculus. Description: Induction of WBC mobilization in sc dosed Harlan C57BL/6 mouse after 1 to 8 hrs by LC/MS/MS analysis. The format is functional, organism-based. The essentials:
as §1

A short description of series [5]: AUC (0 to infinity) in jugular pre-cannulated CRL Sprague-Dawley rat at 10 mg/kg, po. The format is ADME, organism-based. Also noted: dose 10 mg/kg, route oral, time infinity. Particulars: plasma.
Series [6] in a line: AUC (0 to infinity) in jugular pre-cannulated Harlan Sprague-Dawley rat at 2 mg/kg, iv. The format is ADME, organism-based. Further details: time infinity, dose 2 mg/kg, route intravenous. Particulars: plasma.
Series [7] in a line: Elimination half life in jugular pre-cannulated CRL Sprague-Dawley rat at 10 mg/kg, po. The format is ADME, organism-based. Also noted: dose 10 mg/kg, route oral. The settings on record: in vivo, read-out: beta t1/2 (converted).
The nature of series [8]: Elimination half life in jugular pre-cannulated Harlan Sprague-Dawley rat at 2 mg/kg, iv. The format is ADME, organism-based. Also noted: dose 2 mg/kg, route intravenous. The settings on record: in vivo, read-out: beta t1/2 (converted).
Series [9] is described as follows: Half life in rat liver microsomes at 1 uM incubated for 3 mins prior to NADPH addition by LC-MS/MS analysis. The format is ADME.
Series [10] in a line: Half life in mouse liver microsomes at 1 uM incubated for 3 mins prior to NADPH addition by LC-MS/MS analysis. The format is ADME, Microsome.
Series [11] concerns Liver microsome. Description: Intrinsic clearance in rat liver microsomes at 1 uM incubated for 3 mins prior to NADPH addition by LC-MS/MS analysis. Particulars: 0.05 h. The format is ADME. For orientation: Liver microsomes are a subcellular fraction often used to study metabolism.
Series [12] can be described thus: Intrinsic clearance in mouse liver microsomes at 1 uM incubated for 3 mins prior to NADPH addition by LC-MS/MS analysis. Particulars: 0.05 h. The format is ADME, Microsome.
A short description of series [13]: Aqueous solubility in PBS at 7.4 after 90 mins by nephelometric analysis. Particulars: pH 7.4. The format is physicochemical.
Series [14] has as its target C-X-C chemokine receptor type 6 (Homo sapiens) (UniProt O00574). Description: Inhibition of CXCR6 (unknown origin) at 10 uM relative to control.
The target in series [15] is T1, C-X-C chemokine receptor type 1 (Homo sapiens) (UniProt P25024).
T1 sequence (whole entry): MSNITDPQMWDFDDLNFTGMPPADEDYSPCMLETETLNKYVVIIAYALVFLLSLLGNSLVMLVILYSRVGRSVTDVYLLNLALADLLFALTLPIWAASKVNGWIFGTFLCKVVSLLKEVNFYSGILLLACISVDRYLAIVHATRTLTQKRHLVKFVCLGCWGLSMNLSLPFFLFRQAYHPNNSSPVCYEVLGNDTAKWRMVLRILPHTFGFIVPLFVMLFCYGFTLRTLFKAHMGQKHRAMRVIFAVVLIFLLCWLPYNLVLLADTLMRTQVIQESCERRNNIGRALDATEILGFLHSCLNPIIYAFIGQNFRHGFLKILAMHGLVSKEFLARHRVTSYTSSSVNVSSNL
Description: Inhibition of CXCR1 (unknown origin) at 10 uM relative to control.

In series [16] the target is C-C chemokine receptor type 8 (Homo sapiens) (UniProt P51685). Description: Inhibition of CCR8 (unknown origin) at 10 uM relative to control.
Series [17] addresses T2, C-C chemokine receptor type 9 (Homo sapiens) (UniProt P51686).
T2 sequence (whole entry): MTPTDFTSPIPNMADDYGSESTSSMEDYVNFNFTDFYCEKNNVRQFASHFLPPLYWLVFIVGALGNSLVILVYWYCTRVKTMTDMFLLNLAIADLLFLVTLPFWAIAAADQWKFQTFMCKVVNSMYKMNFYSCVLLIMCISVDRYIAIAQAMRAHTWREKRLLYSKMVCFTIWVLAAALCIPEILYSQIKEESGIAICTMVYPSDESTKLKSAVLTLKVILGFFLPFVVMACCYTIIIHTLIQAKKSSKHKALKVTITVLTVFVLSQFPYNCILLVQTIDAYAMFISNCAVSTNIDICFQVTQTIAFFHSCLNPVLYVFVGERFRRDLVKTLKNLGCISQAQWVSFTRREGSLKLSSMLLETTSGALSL
Description: Inhibition of CCR9 (unknown origin) at 10 uM relative to control.

Series [18] deals with C-C chemokine receptor type 5 (Homo sapiens) (UniProt P51681). Description: Inhibition of CCR5 (unknown origin) at 10 uM relative to control.
Series [19] has as its target T3, C-C chemokine receptor type 4 (Homo sapiens) (UniProt P51679).
T3 sequence (whole entry): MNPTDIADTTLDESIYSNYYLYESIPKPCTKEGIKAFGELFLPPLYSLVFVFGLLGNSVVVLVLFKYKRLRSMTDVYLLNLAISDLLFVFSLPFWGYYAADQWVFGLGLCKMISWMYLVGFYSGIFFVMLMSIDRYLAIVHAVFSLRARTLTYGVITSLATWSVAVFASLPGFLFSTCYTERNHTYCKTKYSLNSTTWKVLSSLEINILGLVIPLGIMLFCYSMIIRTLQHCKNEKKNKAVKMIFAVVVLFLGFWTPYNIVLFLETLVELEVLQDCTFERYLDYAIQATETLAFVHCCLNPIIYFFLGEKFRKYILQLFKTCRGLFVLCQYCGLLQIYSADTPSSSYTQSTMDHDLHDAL
Description: Inhibition of CCR4 (unknown origin) at 10 uM relative to control.

Series [20] addresses C-C chemokine receptor type 2 (Homo sapiens) (UniProt P41597). Description: Inhibition of CCR2B (unknown origin) at 10 uM relative to control.
Series [21] concerns the target T4, C-C chemokine receptor type 1 (Homo sapiens) (UniProt P32246).
T4 sequence (whole entry): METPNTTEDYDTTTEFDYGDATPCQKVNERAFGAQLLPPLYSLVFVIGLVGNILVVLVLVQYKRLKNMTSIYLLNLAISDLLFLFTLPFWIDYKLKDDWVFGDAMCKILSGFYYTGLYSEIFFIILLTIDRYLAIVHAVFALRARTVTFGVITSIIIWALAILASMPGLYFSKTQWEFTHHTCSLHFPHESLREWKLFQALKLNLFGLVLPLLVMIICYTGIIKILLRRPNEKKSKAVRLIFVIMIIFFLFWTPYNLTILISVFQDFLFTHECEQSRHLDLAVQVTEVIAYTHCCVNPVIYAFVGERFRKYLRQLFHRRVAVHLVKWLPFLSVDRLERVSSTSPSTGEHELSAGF
Description: Inhibition of CCR1 (unknown origin) at 10 uM relative to control.

Series [22] concerns the target C-X-C chemokine receptor type 4 (Homo sapiens, UniProt P61073).

Sequence of C-X-C chemokine receptor type 6 (Homo sapiens) (O00574 whole entry, looked up): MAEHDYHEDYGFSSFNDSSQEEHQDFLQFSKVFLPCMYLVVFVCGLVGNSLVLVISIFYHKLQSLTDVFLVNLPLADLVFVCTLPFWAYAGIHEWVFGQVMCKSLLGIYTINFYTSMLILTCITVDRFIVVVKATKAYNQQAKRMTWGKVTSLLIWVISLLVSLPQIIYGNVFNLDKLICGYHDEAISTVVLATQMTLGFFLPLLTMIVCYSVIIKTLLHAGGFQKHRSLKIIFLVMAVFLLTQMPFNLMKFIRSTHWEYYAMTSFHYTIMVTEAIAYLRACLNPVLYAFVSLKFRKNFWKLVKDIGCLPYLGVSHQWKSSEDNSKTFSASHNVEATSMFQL
Sequence of C-C chemokine receptor type 5 (Homo sapiens) (P51681 whole entry, looked up): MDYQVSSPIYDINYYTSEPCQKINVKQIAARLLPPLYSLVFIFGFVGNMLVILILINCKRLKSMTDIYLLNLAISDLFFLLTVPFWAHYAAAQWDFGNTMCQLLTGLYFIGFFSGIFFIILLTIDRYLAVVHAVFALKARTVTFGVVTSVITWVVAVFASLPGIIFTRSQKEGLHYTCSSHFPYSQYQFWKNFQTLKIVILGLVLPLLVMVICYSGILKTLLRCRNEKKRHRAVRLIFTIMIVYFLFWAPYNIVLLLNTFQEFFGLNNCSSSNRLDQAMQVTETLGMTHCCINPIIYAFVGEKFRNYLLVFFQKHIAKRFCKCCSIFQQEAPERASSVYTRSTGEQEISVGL
Sequence of C-C chemokine receptor type 8 (Homo sapiens) (P51685 whole entry): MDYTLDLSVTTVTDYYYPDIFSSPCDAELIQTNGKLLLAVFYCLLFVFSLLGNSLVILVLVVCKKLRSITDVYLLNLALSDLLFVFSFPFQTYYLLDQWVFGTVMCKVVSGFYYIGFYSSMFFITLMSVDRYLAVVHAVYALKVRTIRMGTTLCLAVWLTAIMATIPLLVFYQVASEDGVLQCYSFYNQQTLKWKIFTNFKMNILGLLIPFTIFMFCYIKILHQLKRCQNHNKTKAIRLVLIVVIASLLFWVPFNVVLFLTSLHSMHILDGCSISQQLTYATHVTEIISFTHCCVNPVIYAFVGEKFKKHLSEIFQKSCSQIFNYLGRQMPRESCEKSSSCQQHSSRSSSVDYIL
Sequence of C-X-C chemokine receptor type 4 (P61073 whole entry): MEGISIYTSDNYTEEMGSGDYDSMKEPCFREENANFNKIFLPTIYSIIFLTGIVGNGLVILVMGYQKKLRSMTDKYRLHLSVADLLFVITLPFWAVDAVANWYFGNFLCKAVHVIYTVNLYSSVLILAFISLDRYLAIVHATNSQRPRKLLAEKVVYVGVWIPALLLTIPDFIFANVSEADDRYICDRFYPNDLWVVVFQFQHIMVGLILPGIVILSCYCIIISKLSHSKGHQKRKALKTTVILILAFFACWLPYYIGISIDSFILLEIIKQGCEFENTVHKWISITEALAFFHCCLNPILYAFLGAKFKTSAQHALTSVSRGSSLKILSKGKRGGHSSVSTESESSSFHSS
Sequence of C-C chemokine receptor type 2 (Homo sapiens) (P41597 whole entry, looked up): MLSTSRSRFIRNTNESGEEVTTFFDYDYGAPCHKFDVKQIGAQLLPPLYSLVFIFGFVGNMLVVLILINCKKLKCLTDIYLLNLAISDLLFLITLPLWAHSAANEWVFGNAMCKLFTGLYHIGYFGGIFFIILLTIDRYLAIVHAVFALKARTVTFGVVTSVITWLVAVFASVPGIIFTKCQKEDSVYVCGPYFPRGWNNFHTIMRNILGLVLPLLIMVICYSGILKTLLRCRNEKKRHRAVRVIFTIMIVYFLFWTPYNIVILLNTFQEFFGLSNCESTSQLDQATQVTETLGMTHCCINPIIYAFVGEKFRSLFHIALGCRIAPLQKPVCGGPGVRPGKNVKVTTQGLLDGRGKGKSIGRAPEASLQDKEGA

The term AUC(0-inf) denotes total exposure, with the tail of the curve extrapolated. A higher AUC(0-inf) goes with high exposure. For orientation: kinetic solubility means the concentration staying in solution when a stock, usually in DMSO, is diluted into the medium. By inhibition is commonly meant the drop in the measured response relative to a control, in per cent. Broadly, the IC90 is the concentration needed for an effect of 90%. Consider `NCCCCN(C[C@H]1Cc2ccccc2CN1)[C@H]1CCCc2cccnc21`, for which the result in series [1] was inactive. Also, the Cp in series [2] worked out at 87 ng/mL. Besides, the concentration at 1 h in series [3] was 1540 ng/mL. For the same compound, in [4], the Activity result was “Dose-dependent effect”. Besides, the figures for the AUC(0-inf) in series [5] and in series [6] were 328 ng·h/mL and 108 ng·h/mL, respectively. Besides, the half-life in [7] was 360 min; in [8], 72 min. Also, the half-life at 1 µM in series [9] is 39 min; in series [10], 22 min. The CLH worked out at 35 µL/min/mg in [11] and 64 µL/min/mg in series [12]. The compound also registered a solubility (kinetic) at […] in [13] of over 274 µM. The inhibition in [14], in series [15], in series [16], in series [17], in [18] and in series [19] was under 10% throughout. Moreover, the inhibition in [20] and in series [21] was under 10% throughout. This compound returned an IC90 in series [22] of 240 nM.
